Among the data in ChEMBL document CHEMBL5705888, “Substrate specificity and inhibitors of LRRK2, a protein kinase mutated in Parkinson's disease” (Biochem J, 2009) are residual activity, inhibition and IC50 values, retold here.

In experiment [1] the target is Calcium/calmodulin-dependent protein kinase kinase 2 (Homo sapiens) (UniProt Q96RR4). The experiment in a line: Residual activity of CaMKKbeta (unknown origin) at 10 uM incubated for 30 mins in presence of [gamma-33P]ATP by multidrop micro reagent based assay relative to control.
Experiment [2] concerns the target Serine/threonine-protein kinase 26 (Homo sapiens) (UniProt Q9P289). The experiment in a line: Inhibition of MST4 (unknown origin) at 10 uM incubated for 30 mins in presence of [gamma-33P]ATP by multidrop micro reagent based assay relative to control. Put shortly: (§1)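 Single-concentration screen across a panel of 85 protein kinases. Activity is expressed as a percentage of control incubations run without inhibitor.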

Experiment [3] has as its target T1, Interleukin-1 receptor-associated kinase 4 (Homo sapiens) (UniProt Q9NWZ3).
T1 sequence (whole entry): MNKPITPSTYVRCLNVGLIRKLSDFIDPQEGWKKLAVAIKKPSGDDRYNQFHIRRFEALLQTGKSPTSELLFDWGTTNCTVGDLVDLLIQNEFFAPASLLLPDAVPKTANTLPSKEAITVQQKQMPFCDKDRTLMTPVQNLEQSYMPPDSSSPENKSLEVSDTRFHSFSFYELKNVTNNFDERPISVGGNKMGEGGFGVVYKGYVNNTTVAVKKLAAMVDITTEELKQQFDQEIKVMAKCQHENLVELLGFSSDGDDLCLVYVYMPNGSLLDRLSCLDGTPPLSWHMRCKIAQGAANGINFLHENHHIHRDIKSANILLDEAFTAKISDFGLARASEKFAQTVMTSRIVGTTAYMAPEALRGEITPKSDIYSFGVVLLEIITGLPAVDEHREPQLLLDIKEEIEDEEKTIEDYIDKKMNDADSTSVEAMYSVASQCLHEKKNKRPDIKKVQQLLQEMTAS
The experiment in a line: Inhibition of IRAK4 (unknown origin) at 10 uM incubated for 30 mins in presence of [gamma-33P]ATP by multidrop micro reagent based assay relative to control; values are per cent of control.

Experiment [4] addresses Ribosomal protein S6 kinase alpha-5 (Homo sapiens) (UniProt O75582). As to the kind of experiment: Inhibition of MSK1 (unknown origin) at 10 uM incubated for 30 mins in presence of [gamma-33P]ATP by multidrop micro reagent based assay relative to control. Put shortly:
as §1

The target in experiment [5] is Insulin-like growth factor 1 receptor (Homo sapiens) (UniProt P08069). The experiment in a line: Inhibition of IGF-1R (unknown origin) at 10 uM incubated for 30 mins in presence of [gamma-33P]ATP by multidrop micro reagent based assay relative to control.
The target in experiment [6] is Tyrosine-protein kinase CSK (Homo sapiens) (UniProt P41240). As to the kind of experiment: Residual activity of CSK (unknown origin) at 10 uM incubated for 30 mins in presence of [gamma-33P]ATP by multidrop micro reagent based assay relative to control.
In experiment [7] the target is Casein kinase 2 (Homo sapiens) (UniProt P67870+P68400+P19784+Q8NEV1). As to the kind of experiment: Inhibition of CK2 (unknown origin) at 10 uM incubated for 30 mins in presence of [gamma-33P]ATP by multidrop micro reagent based assay relative to control; values are per cent of control.
The target of experiment [8] is Serine/threonine-protein kinase pim-1 (Homo sapiens) (UniProt P11309). The experiment in a line: Inhibition of PIM1 (unknown origin) at 1 uM incubated for 30 mins in presence of [gamma-33P]ATP by multidrop micro reagent based assay relative to control; values are per cent of control.
Experiment [9] has as its target Serine/threonine-protein kinase pim-2 (Homo sapiens) (UniProt Q9P1W9). The experiment in a line: Inhibition of PIM2 (unknown origin) at 1 uM incubated for 30 mins in presence of [gamma-33P]ATP by multidrop micro reagent based assay relative to control; values are per cent of control.
The target of experiment [10] is Leucine-rich repeat serine/threonine-protein kinase 2 (Homo sapiens, UniProt Q5S007). The experiment in a line: Inhibition of LRRK2 in human HEK293 cells assessed as inhibition of ERM phosphorylation at 10 uM incubated for 1 hr using LRRKtide as substrate in presence of sunitinib by immunoblot analysis. The experiment is classed as cell-based. Put shortly:
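SDS lysates were run on 4–12% gels and immunoblotted for ERM phosphorylation with pan-phospho-ERM antibody (1 μg/ml, with 10 μg/ml LRRKtide in blocking milk/TBST).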

Experiment [11] deals with Homeodomain-interacting protein kinase 2 (Homo sapiens) (UniProt Q9H2X6). As to the kind of experiment: Inhibition of HIPK2 (unknown origin) at 1 uM incubated for 30 mins in presence of [gamma-33P]ATP by multidrop micro reagent based assay relative to control; values are per cent of control.
The next experiment is filed under the species Homo sapiens. As to the kind of experiment: Inhibition of CDK2/cyclin A (unknown origin) at 10 uM incubated for 30 mins in presence of [gamma-33P]ATP by multidrop micro reagent based assay relative to control.
In experiment [12] the target is Leucine-rich repeat serine/threonine-protein kinase 2 (Homo sapiens, UniProt Q5S007, G2019S). The experiment in a line: Inhibition of GST-tagged LRRK2 G2019S mutant (1326 to 2527 residues) (unknown origin) in presence of ATP.
The target in experiment [13] is T2, Mitogen-activated protein kinase kinase kinase kinase 2 (Homo sapiens) (UniProt Q12851).
T2 sequence (whole entry): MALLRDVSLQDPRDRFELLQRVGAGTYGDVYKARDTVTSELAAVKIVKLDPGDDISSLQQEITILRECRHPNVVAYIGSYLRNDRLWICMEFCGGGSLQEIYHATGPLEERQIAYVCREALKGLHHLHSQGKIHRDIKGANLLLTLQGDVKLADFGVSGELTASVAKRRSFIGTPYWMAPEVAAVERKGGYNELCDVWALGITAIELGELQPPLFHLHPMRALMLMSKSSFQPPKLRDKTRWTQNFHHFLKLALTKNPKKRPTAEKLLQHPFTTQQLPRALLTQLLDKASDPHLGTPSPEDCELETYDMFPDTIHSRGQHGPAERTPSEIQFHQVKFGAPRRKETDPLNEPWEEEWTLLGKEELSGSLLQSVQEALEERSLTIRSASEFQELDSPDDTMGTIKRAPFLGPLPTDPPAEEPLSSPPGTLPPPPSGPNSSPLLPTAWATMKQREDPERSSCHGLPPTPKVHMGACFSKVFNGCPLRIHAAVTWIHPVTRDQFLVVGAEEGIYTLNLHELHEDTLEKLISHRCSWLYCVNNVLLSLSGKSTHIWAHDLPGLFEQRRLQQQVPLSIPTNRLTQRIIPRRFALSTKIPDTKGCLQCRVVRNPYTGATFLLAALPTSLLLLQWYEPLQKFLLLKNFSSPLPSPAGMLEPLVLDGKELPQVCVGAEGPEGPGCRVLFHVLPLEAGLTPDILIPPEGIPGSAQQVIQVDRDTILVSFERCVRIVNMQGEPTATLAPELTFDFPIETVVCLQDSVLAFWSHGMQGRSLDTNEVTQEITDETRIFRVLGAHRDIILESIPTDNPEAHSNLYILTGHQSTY
As to the kind of experiment: Inhibition of GCK (unknown origin) at 0.1 uM incubated for 30 mins in presence of [gamma-33P]ATP by multidrop micro reagent based assay relative to control.

Active and inactive are the calls of the source. No cut-off for these calls is given here.

Sequence of Serine/threonine-protein kinase pim-1 (Homo sapiens) (P11309 whole entry, looked up): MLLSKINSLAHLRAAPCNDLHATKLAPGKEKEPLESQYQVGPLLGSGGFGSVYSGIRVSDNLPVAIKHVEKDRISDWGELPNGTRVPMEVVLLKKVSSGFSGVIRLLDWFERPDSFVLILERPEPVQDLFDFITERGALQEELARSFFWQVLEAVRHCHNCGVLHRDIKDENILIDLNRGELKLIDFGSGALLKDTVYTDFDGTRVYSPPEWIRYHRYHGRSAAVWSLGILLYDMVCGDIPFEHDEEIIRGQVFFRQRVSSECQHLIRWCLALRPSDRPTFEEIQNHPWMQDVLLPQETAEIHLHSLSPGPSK
Sequence of Leucine-rich repeat serine/threonine-protein kinase 2 (Homo sapiens, UniProt Q5S007) (Q5S007 whole entry): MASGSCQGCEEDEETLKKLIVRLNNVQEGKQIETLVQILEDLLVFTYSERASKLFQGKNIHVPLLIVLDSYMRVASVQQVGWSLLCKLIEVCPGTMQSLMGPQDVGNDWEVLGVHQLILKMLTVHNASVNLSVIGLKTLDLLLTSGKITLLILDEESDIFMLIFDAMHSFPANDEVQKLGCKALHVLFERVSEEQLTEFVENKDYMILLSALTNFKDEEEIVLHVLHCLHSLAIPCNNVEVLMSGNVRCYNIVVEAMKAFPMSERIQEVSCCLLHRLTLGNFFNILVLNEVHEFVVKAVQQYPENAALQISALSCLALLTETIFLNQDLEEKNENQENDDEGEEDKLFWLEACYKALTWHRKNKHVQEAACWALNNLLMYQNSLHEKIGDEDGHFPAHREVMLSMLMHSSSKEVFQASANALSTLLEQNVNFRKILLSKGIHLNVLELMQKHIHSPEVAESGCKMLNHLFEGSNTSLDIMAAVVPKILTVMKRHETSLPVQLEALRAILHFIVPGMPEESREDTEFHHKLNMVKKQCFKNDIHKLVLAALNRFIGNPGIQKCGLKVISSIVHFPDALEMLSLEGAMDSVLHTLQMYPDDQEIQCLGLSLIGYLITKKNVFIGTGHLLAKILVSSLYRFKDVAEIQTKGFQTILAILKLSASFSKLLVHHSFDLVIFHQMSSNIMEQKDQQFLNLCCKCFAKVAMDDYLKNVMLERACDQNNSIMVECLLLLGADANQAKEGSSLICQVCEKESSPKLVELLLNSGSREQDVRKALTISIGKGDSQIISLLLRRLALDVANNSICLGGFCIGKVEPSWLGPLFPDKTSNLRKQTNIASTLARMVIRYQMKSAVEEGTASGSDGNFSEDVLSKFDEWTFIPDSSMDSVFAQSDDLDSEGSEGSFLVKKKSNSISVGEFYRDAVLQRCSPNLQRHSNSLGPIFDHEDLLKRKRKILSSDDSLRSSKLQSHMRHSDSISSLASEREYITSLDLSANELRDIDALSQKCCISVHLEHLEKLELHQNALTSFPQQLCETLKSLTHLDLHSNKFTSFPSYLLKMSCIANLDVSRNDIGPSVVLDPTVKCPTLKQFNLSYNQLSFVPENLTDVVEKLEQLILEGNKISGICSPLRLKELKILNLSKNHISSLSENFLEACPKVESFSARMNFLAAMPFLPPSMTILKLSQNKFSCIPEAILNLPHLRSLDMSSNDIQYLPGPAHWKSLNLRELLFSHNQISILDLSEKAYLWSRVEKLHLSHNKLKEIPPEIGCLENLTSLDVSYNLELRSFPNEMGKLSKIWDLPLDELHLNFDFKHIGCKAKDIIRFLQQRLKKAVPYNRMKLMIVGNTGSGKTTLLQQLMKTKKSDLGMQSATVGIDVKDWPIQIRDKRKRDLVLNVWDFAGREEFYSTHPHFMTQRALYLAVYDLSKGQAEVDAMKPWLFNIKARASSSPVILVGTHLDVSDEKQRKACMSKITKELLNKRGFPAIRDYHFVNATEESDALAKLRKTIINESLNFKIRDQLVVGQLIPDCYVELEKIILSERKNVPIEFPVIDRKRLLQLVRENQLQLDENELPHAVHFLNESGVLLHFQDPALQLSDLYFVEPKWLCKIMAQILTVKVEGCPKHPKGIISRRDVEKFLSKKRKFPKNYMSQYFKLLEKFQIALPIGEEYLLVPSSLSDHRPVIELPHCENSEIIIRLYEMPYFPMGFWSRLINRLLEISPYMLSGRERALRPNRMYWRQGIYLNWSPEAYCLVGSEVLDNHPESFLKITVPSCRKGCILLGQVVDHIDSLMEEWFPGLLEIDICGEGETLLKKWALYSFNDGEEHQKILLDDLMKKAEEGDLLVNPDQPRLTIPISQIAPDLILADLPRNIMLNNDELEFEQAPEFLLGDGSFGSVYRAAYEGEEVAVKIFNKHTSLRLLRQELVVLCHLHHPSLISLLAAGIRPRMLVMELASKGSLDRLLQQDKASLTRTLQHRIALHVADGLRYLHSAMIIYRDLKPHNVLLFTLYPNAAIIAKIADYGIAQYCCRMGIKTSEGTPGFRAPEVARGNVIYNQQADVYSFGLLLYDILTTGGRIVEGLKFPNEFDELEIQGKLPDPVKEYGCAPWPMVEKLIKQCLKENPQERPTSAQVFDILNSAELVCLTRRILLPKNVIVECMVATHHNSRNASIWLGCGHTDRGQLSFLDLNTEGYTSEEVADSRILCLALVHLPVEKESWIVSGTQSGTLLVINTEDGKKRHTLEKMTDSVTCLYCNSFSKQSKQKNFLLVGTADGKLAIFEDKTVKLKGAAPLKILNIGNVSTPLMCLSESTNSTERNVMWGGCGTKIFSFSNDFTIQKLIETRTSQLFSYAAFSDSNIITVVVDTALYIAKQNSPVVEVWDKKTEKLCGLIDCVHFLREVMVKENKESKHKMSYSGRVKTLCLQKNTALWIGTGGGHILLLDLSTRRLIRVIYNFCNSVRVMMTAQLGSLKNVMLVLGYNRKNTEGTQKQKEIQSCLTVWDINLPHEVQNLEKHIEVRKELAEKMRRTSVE
Sequence of Calcium/calmodulin-dependent protein kinase kinase 2 (Homo sapiens) (Q96RR4 2-588 limits assumed): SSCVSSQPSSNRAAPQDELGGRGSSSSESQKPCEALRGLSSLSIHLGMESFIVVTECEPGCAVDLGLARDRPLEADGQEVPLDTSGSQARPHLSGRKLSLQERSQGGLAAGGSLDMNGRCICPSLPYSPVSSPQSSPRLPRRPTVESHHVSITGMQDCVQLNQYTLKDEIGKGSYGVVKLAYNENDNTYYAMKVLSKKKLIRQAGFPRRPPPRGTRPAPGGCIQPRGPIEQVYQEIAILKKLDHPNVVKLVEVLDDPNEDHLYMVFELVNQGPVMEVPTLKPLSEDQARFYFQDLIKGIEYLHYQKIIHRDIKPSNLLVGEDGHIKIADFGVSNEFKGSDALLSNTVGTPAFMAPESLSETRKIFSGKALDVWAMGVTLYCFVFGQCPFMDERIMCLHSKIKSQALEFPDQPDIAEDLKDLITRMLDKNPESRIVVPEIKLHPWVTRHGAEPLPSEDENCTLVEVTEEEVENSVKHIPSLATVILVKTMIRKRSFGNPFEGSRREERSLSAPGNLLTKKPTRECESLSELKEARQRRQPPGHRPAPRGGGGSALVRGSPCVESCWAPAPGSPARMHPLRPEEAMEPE
Sequence of Leucine-rich repeat serine/threonine-protein kinase 2 (Homo sapiens, UniProt Q5S007, G2019S) (Q5S007 whole entry G2019S, the tested form may be a part): as the sequence (Q5S007 whole entry) above, with G2019S counted along it
Sequence of Serine/threonine-protein kinase pim-2 (Homo sapiens) (Q9P1W9 whole entry, looked up): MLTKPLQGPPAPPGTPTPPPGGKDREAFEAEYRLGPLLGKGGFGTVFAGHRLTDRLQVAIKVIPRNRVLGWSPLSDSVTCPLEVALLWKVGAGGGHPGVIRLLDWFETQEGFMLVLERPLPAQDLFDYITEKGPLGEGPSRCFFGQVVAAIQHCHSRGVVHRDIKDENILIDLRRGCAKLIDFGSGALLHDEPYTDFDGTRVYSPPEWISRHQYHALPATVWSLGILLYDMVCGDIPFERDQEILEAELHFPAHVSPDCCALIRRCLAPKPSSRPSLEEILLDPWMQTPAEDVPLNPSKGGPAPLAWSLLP
Sequence of Homeodomain-interacting protein kinase 2 (Homo sapiens) (Q9H2X6 whole entry, looked up): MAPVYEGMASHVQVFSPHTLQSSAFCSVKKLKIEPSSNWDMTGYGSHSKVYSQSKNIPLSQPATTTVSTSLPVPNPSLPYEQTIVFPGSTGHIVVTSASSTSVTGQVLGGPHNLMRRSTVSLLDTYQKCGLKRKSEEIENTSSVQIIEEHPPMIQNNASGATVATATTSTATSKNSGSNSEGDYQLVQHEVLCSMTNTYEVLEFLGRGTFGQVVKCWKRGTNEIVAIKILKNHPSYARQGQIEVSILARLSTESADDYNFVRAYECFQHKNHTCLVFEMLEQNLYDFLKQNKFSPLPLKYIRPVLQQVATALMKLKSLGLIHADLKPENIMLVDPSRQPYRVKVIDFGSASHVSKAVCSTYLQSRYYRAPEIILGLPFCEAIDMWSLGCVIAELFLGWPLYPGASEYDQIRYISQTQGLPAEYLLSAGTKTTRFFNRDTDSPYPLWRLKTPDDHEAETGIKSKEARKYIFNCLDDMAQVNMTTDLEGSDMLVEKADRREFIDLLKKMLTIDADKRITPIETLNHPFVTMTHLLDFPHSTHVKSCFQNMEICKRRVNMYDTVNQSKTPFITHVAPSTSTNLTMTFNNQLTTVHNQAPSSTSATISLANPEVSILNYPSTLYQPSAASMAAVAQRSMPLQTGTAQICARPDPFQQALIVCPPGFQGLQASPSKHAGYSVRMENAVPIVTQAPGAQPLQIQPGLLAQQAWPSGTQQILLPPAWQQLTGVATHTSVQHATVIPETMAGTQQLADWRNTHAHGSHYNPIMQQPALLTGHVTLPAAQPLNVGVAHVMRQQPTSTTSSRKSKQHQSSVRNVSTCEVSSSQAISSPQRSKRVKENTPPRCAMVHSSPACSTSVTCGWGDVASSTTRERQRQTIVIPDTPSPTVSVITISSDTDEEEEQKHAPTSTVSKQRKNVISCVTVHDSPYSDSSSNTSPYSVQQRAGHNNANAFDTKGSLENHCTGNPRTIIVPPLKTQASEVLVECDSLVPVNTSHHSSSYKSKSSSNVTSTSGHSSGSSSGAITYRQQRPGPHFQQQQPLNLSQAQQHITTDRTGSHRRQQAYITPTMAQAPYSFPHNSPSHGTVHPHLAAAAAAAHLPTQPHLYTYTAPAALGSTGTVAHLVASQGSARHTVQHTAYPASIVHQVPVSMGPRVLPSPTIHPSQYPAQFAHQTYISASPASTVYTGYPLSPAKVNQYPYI

Consider `C[C@@H](N)[C@H]1CC[C@H](C(=O)Nc2ccncc2)CC1`, for which the residual activity turned out to be 102% in experiment [1], 101% in experiment [3], 104% in experiment [6] and 85% in [7]. Further, the inhibition in experiment [2] was found to be 67%; in experiment [4], 41%; in [5], 99%.

Turning to `CCn1c(-c2nonc2N)nc2cnc(Oc3cccc(NC(=O)c4ccc(OCCN5CCOCC5)cc4)c3)cc21` [GSK-269962A], in experiment [8], the residual activity is 31%.

Regarding `CC1=C(C(=O)Nc2cc3cn[nH]c3cc2F)C(c2ccc(C(F)(F)F)cc2)CC(=O)N1` (stereo unspecified), the residual activity worked out at 106% in experiment [9], 89% in [8] and 104% in [11]. Besides, in experiment [10], the inhibition entry was “inactive”.

Take `O=S(=O)(c1cccc2cnccc12)N1CCCNCC1` [FASUDIL]: the residual activity in [3] was 69%. The inhibition in the experiment filed under Homo sapiens amounted to 82%.

`Cc1cncc2cccc(S(=O)(=O)N3CCCNC[C@@H]3C)c12`: the IC50 in [12] turned out to be 104 nM.

`CCN(CC)CCNC(=O)c1c(C)[nH]c(/C=C2\C(=O)Nc3ccc(F)cc32)c1C`: the inhibition in experiment [13] worked out at 45%.

The residual activity is the signal under treatment as a percentage of the control signal. Usually inhibition stands for the share of the control response that was lost under treatment. What is called IC50 is the midpoint of a concentration-inhibition curve.
